Bioassay records (PubChem BioAssay)
APJ antag = blocks the human apelin receptor APJ | AID 2521 | P35414 | CHO-K1 APJ beta-arrestin complementation, luminescence | inhibition, % at 20 µM | 330,000 compounds, 0.32% hits;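 active = inhibition above about 40% at 20 µM, limit read from the data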;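 note: cells challenged with 10 nM apelin-13 agonist together with compound; plate controls were apelin-13 plus DMSO wells for no effect and DMSO wells lacking apelin-13 for full effect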
APJ ag = APJ receptor agonism | 330,000 compounds, 0.11% hits | P35414 | activation, % at 20 µM | CHO-K1 APJ PathHunter beta-arrestin, luminescence; 0% DMSO wells, 100% apelin | AID 2520;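 active = activation more than six SD over the plate average, tested at 20 µM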;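 note: 0% = DMSO alone and 100% = apelin-13 at 10 nM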
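Assay system – PathHunter CHO-K1 APJ (AGTRL-1) beta-arrestin reporter cells · Compound – one dose, 20 µM compound, 1% DMSO · Timing – compound 90 min 25 °C, reagent 1 h · Measured by – luminescence from split beta-galactosidase complementation, Galacton Star/Emerald II substrate · Measure – beta-arrestin recruitment to APJ as agonist activity, luminescent signal · Benchmarks – DMSO vs Apelin-13 10 nM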
CXCR6 inh = inhibitors of human CXCR6 receptor | O00574 | CHO-K1 PathHunter CXCR6 beta-arrestin, luminescence | inhibition, % at 20 µM | 360,000 compounds, 0.36% hits | AID 602244; in the data active = inhibition above about 34%, passing the limit was not always enough;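 note: antagonist mode with CXCL16 agonist at 10 nM final; 0% = 10 nM CXCL16 with DMSO and 100% = unstimulated wells without agonist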
Target sequence (O00574 whole entry, looked up): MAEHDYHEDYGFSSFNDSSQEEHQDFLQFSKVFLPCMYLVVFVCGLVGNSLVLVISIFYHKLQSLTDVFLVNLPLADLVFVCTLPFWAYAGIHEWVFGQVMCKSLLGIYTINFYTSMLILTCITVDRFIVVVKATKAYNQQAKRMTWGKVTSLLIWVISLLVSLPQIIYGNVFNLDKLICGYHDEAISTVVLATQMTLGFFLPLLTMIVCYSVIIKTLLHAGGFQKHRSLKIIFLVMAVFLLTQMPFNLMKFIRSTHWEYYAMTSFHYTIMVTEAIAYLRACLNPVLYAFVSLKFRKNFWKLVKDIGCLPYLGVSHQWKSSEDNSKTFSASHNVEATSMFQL
EBI2 block = EBI2 (human) antagonism | P32249 | AID 651636 | EBI2 beta-arrestin recruitment, luminescence, 7a,25-OHC stimulated | 360,000 compounds, 0.81% hits | inhibition, % at 5 µM; in the data active = inhibition above about 38%;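 note: enzyme fragment complementation signal reports receptor beta-arrestin coupling in cells; 0% = agonist plus DMSO wells and 100% = wells without agonist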
Target sequence (P32249 whole entry, looked up, the tested form may be a part): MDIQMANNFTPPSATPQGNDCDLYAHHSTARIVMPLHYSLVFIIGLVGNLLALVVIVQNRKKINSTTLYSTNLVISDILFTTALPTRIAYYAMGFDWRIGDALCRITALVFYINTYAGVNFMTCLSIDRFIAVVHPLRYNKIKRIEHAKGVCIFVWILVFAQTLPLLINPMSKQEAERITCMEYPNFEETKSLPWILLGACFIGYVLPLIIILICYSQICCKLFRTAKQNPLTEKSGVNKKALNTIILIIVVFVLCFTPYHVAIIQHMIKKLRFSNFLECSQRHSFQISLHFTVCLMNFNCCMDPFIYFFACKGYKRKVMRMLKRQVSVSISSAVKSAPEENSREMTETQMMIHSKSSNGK
CCR6 antag = antagonists of human CCR6 receptor; inhibition, % at 20 µM; P51684; 340,000 compounds, 0.49% hits; CHO-K1 CCR6 PathHunter beta-arrestin, luminescence, CCL20-stimulated;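 active = compounds whose inhibition of the agonist-driven luminescence signal at 20 µM reaches about 50%, limit read from the data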;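 note: cells stimulated with CCL20 at 14 nM final; plate controls were DMSO with CCL20 for no effect and DMSO without agonist for full effect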
EBI2 antag conf = EBI2 (human) antagonism, single concentration confirmation | shares compounds with EBI2 block | EBI2 beta-arrestin luminescence, 7a,25-OHC antagonism | inhibition, % at 5 µM | 2,400 compounds, 29% hits | AID 651997;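 active = inhibition of at least 50%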
EBI2 ag = activates EBI2, counter-screen for EBI2 antagonists. activation, % at 5 µM. 2,400 tested, under 10 active. shares compounds with EBI2 block. EBI2-expressing cells, agonist mode, luminescence, 60 min; 0% vehicle, 100% 7α,25-dihydroxycholesterol control;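 active = activation of at least 50%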
bGal cs = inhibits E. coli beta-galactosidase, counter-screen for EBI2 antagonists; purified beta-galactosidase, luminescent Galacton Star, 15 min; shares compounds with EBI2 block; inhibition, % at 5 µM; 2,400 compounds, 1% hits;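 active = replicate-average signal at least 3 plate SD below neutral wells, shown as high inhibition, flagging enzyme-inhibiting false positives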;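 note: 0% = DMSO wells with enzyme and 100% = wells lacking enzyme; higher means stronger loss of beta-gal luminescence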
* = called active by the depositor; . = no result shown. This is a sample that favours compounds with a hit; in the whole collection about 1.5% have one here.

SMILES | APJ antag | APJ ag | CXCR6 inh | EBI2 block | CCR6 antag | EBI2 antag conf | EBI2 ag | bGal cs
Cc1cccc(N2CCN(C(=O)c3ccncc3)CC2)c1C | -10 | -2 | 1 | -8 | -9 | . | . | .
O=C(CN1C(=O)NC2(CCCC2)C1=O)N1CCN(S(=O)(=O)c2ccc(Cl)cc2)CC1 | -1 | -3 | 3 | -12 | 6 | . | . | .
CC(C(=O)O)N1CCCCC1 (stereo not drawn) | -11 | -3 | 0 | -6 | 4 | . | . | .
COc1ccc(-c2nc(CS(=O)(=O)CC(=O)NCCc3ccccc3)c(C)o2)cc1 | 16 | 3 | 8 | 6 | -2 | . | . | .
O=C(/C=C/c1ccc(F)cc1)N1CCN(c2ccccn2)CC1 | 4 | -4 | -9 | 91* | 12 | 81* | 1 | 1
COc1cc(SC)ccc1C(=O)N1CCN(S(=O)(=O)/C=C/c2ccccc2)CC1 | -4 | -3 | -4 | 65* | 5 | 24 | -2 | -10
CC1(C(=O)Nc2cnc3ccccc3c2)CCN1C(=O)CC(c1ccccc1)c1ccccc1 (stereo not drawn) | . | . | 11 | 75* | . | 55* | -1 | -4
O=c1c2ccccc2n(Cc2ccccc2F)c(=O)n1Cc1ccccc1F | 14 | -5 | 16 | 54* | 22 | 17 | 1 | 11
Cc1cc2nc(-c3ccc(C#N)cc3)c(Cc3cccc(F)c3)n2c(C)c1Br | . | . | 5 | 44* | . | 43 | -1 | -16
Cc1ccc(Nc2ccc(C(=O)NC3CCCCC3)cn2)cc1 | -13 | 0 | -2 | 84* | 10 | 58* | 0 | -11
Cc1ccc(-c2nnc(N3CCN(C(=O)COc4ccccc4)CC3)c3ccccc23)cc1 | 15 | -1 | 3 | 86* | 16 | 53* | 0 | -9
Cc1cccc(CCNS(=O)(=O)c2ccc(S(=O)(=O)N3CCC(C)CC3)cc2)c1 | 10 | -2 | -5 | 17 | 11 | . | . | .
COc1ccc(C2=CC(=O)CC(c3ccc(F)cc3)C2)cc1 (stereo not drawn) | -1 | -7 | 4 | 40 | 14 | . | . | .
OCC[C@@H]1C[C@@H](O)[C@H](O)[C@@]2(OCc3ccccc32)O1 | 2 | -1 | -7 | -5 | 6 | . | . | .
COc1ccc(/C=N/NC(=O)c2ccccc2O)cc1Cn1cc(Cl)cn1 | 16 | -2 | 7 | 4 | 14 | . | . | .
CC(C)(C)CNC(=O)c1cccc2c1C(=O)c1ccc(N3CCCC3)cc1S2(=O)=O | 1 | -1 | -5 | 54* | -2 | 61* | 1 | -7
COc1ccc(CN(C)C(=O)Cc2c[nH]c3ccccc23)cc1 | 2 | -1 | -4 | 52* | 11 | 31 | 0 | -9
Nc1ncccc1OCc1cccc(C(F)(F)F)c1 | -13 | 0 | 0 | 6 | 17 | . | . | .
COc1ccccc1CNC(=O)CCNS(=O)(=O)c1cccc2nonc12 | 13 | 2 | -1 | 4 | 22 | . | . | .
C=Cc1ccc(C2=CC(=O)C[C@H](c3ccc(OC)cc3)C2)cc1 | -26 | -3 | -5 | 77* | 14 | 54* | 0 | 12
Cc1ccc(C(=O)CN(CCC(=O)O)C(=O)c2ccncc2)cc1 | 14 | 10 | -3 | -12 | -15 | . | . | .
CC1CC(C)CN(c2ccc([N+](=O)[O-])cc2-c2nn[nH]n2)C1 (stereo not drawn) | 1 | -2 | 13 | 74* | 27 | 51* | 0 | 15
O=C(NC1CC1)c1ccc(COc2ccc(F)cc2)o1 | -19 | -3 | 2 | 1 | 13 | . | . | .
CCOC(=O)N1CCN(C(=O)c2ccc3ccccc3c2)CC1 | -2 | 0 | -3 | 68* | 15 | 31 | -1 | -10
CCC(C)(C)C1CCC(=NNC(=S)Nc2ccccc2)CC1 (stereo not drawn) | 8 | -5 | 7 | 11 | 31 | . | . | .
SMILES | APJ antag | APJ ag | CXCR6 inh | EBI2 block | CCR6 antag | EBI2 antag conf | EBI2 ag | bGal cs
COC(=O)c1c(NC(=O)CN2CCN(Cc3ccc4c(c3)OCO4)CC2)sc(C)c1C | 1 | -5 | -4 | 10 | 5 | . | . | .
O=C(O)c1cccc(NC(=O)c2ccc3c(c2)C(=O)N(Cc2ccco2)C3=O)c1 | 6 | -2 | 0 | -6 | 12 | . | . | .
COc1ccc(/C=C2\SC(=NCc3ccccc3)NC2=O)cc1 | 5 | -1 | -8 | 47* | 10 | 39 | 2 | 4
CC(C(=O)NCCS(=O)(=O)c1ccc(Cl)cc1)S(=O)(=O)c1ccc(Cl)cc1 (stereo not drawn) | 10 | -4 | -3 | 7 | 6 | . | . | .
Cc1noc(C)c1S(=O)(=O)N(CC(=O)N1CCn2c1nc1ccccc12)c1ccc(C(C)C)cc1 | -2 | -5 | -2 | 11 | 10 | . | . | .
COc1ccc(-c2csc(NC(=S)NC(=O)c3ccco3)n2)cc1Br | 10 | -1 | 12 | 5 | 15 | . | . | .
CCOC(=O)N1CCN(C(=O)c2cc3c(s2)-c2c(C)cccc2OC3)CC1 | 16 | -2 | -4 | 91* | 12 | 87* | 1 | -6
CC(C)Nc1ncnc2c1ncn2[C@H]1CN(Cc2ccc(-c3ccccc3)cc2)C[C@@H](CO)O1 | . | . | -4 | 44* | . | 27 | 0 | -13
Cc1cccc(N2CCN(C(=O)c3ccc4ncsc4c3)CC2)c1C | . | . | -3 | 74* | 5 | 65* | 0 | -13
COc1ccccc1OCC(=O)NCCNC(=O)COc1ccccc1OC | 13 | -2 | -3 | -17 | 1 | . | . | .
CCOc1ccc2nc(COC(=O)c3cccs3)c(C(=O)c3ccccc3)[n+]([O-])c2c1 | 5 | -2 | 4 | 47* | 14 | 24 | 0 | 7
CN(C)S(=O)(=O)c1ccc(SCC(=O)Nc2cccc(S(=O)(=O)N3CCCC3)c2)nc1 | . | . | 3 | 0 | 6 | . | . | .
C[C@@H](C(=O)Nc1ccc2ccccc2c1)[C@H]1C[C@]1(C)[C@H](NC(=O)c1cnccn1)c1ccccc1 | -4 | -1 | 4 | 10 | 2 | . | . | .
O=C(c1cc2ccccc2o1)N1CCN(S(=O)(=O)c2ccccc2)CC1 | 12 | -2 | 4 | 75* | 14 | 41 | 1 | 6
Cc1c(NS(=O)(=O)c2cccs2)cccc1-c1nc2cccnc2s1 | -5 | -1 | -4 | -14 | 1 | . | . | .
Cc1ccc(S(=O)(=O)N2CCN(C(=O)c3cc(=O)c4ccccc4o3)CC2)cc1 | 14 | -2 | 0 | 46* | 11 | 39 | 1 | 9
COCC(=O)NNC(=O)Cc1ccc(Cl)cc1 | 15 | 0 | 4 | 4 | -11 | . | . | .
O=C(c1ccc2ccccc2c1)N1CCN(c2ccc(C(F)(F)F)cn2)CC1 | 6 | -4 | -20 | 85* | 14 | 71* | 2 | 10
CC(C)(C)NS(=O)(=O)c1ccc2[nH]c3c(c2c1)CCCCC3 | -4 | 0 | -13 | 63* | -4 | 67* | 1 | 5
